Laboratory results published in ChEMBL document CHEMBL2331097, “Synthesis of 5,7-disubstituted-4-methyl-7H-pyrrolo[2,3-d]pyrimidin-2-amines as microtubule inhibitors” (Bioorg Med Chem, 2013).
One block for each compound: values may come before it. The source made the active and inactive calls. The calls are words filed in the database; no cut-off is given here.

How the values were obtained:
[1] = Cytotoxicity against mouse JC cells assessed as inhibition of cell survival after 48 hrs by SRB assay; assay type: functional, cell-based
Outline: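 JC (CRL-2116) cells kept in RPMI-1640 with L-glutamine, 10% FBS and 50 μg/ml gentamicin at 37 °C, 5% CO₂. Cells were seeded at about 20% confluency and left 24 h to attach, then exposed to a range of concentrations for 48 h. Cells were PBS-washed, fixed in 10% trichloroacetic acid and stained with 0.4% SRB in 1% acetic acid. Dye was dissolved in 10 mM Tris and absorbance read at 570 nm.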

JC = test: Modulatory activity at P-gp in mouse JC cells assessed as lowest drug concentration required to increase intracellular [3H]taxol accumulation pretreated for 30 mins prior to [3H]taxol addition measured after 60 mins by liquid scintillation counting analysis; assay type: cell-based
Outline: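 JC cells were seeded at about 25% confluency and grown 3–4 days to near confluency. Medium was switched to serum-free, and compounds were preincubated for 30 min at 37 °C. About 0.1 µCi [³H]Taxol (75 Ci/mmol) per well followed, for 60 min at 37 °C. Cells were washed twice with ice-cold PBS and lysed in 1% SDS. Intracellular label was counted by liquid scintillation, and the lowest concentration giving maximal accumulation was recorded.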

SF-268 = test: Growth inhibition of human SF268 cells after 48 hrs by SRB assay; assay type: functional; conditions: SF-268, 48 h
TK-10 = test: Growth inhibition of human TK10 cells after 48 hrs by SRB assay; assay type: functional; conditions: TK-10, 48 h
MCF7 = test: Growth inhibition of human MCF7 cells after 48 hrs by SRB assay; assay type: functional; conditions: MCF7, 48 h
HCT-15 = test: Growth inhibition of human HCT15 cells after 48 hrs by SRB assay; assay type: functional; conditions: HCT-15, 48 h
NCI-H226 = test: Growth inhibition of human NCI-H226 cells after 48 hrs by SRB assay; assay type: functional; conditions: NCI-H226, 48 h
RPMI-8226 = test: Growth inhibition of human RPMI8226 cells after 48 hrs by SRB assay; assay type: functional; conditions: RPMI-8226, 48 h
U-251 = test: Growth inhibition of human U251 cells after 48 hrs by SRB assay; assay type: functional; conditions: U-251, 48 h
UACC-62 = test: Growth inhibition of human UACC62 cells after 48 hrs by SRB assay; assay type: functional; conditions: UACC-62, 48 h
SK-MEL-28 = test: Growth inhibition of human SK-MEL-28 cells after 48 hrs by SRB assay; assay type: functional; conditions: SK-MEL-28, 48 h
KM12 = test: Growth inhibition of human KM12 cells after 48 hrs by SRB assay; assay type: functional; conditions: KM12, 48 h
SK-MEL-2 = test: Growth inhibition of human SK-MEL-2 cells after 48 hrs by SRB assay; assay type: functional; conditions: SK-MEL-2, 48 h
SF-295 = test: Growth inhibition of human SF295 cells after 48 hrs by SRB assay; assay type: functional; conditions: SF-295, 48 h
SNB-19 = test: Growth inhibition of human SNB19 cells after 48 hrs by SRB assay; assay type: functional; conditions: SNB-19, 48 h
SK-MEL-5 = test: Growth inhibition of human SK-MEL-5 cells after 48 hrs by SRB assay; assay type: functional; conditions: SK-MEL-5, 48 h
UO-31 = test: Growth inhibition of human UO31 cells after 48 hrs by SRB assay; assay type: functional; conditions: UO-31, 48 h
BT-549 = test: Growth inhibition of human BT549 cells after 48 hrs by SRB assay; assay type: functional; conditions: BT-549, 48 h
OVCAR-5 = test: Growth inhibition of human OVCAR5 cells after 48 hrs by SRB assay; assay type: functional; conditions: OVCAR-5, 48 h
DU-145 = test: Growth inhibition of human DU145 cells after 48 hrs by SRB assay; assay type: functional; conditions: DU-145, 48 h
HCT-116 = test: Growth inhibition of human HCT116 cells after 48 hrs by SRB assay; assay type: functional; conditions: HCT-116, 48 h
K562 = test: Growth inhibition of human K562 cells after 48 hrs by SRB assay; assay type: functional; conditions: K562, 48 h
HOP-92 = test: Growth inhibition of human HOP92 cells after 48 hrs by SRB assay; assay type: functional; conditions: HOP-92, 48 h
A498 = test: Growth inhibition of human A498 cells after 48 hrs by SRB assay; assay type: functional; conditions: A498, 48 h
UACC-257 = test: Growth inhibition of human UACC257 cells after 48 hrs by SRB assay; assay type: functional; conditions: UACC-257, 48 h
M14 = test: Growth inhibition of human M14 cells after 48 hrs by SRB assay; assay type: functional; conditions: M14, 48 h
PC-3 = test: Growth inhibition of human PC3 cells after 48 hrs by SRB assay; assay type: functional; conditions: PC-3, 48 h
NCI/ADR-RES = test: Growth inhibition of human NCI/ADR-RES cells after 48 hrs by SRB assay; assay type: functional
RXF 393 = test: Growth inhibition of human RXF393 cells after 48 hrs by SRB assay; assay type: functional; conditions: RXF 393, 48 h
HOP-62 = test: Growth inhibition of human HOP62 cells after 48 hrs by SRB assay; assay type: functional; conditions: HOP-62, 48 h
[2] = Growth inhibition of human EKVX cells after 48 hrs by SRB assay; assay type: functional
SNB-75 = test: Growth inhibition of human SNB75 cells after 48 hrs by SRB assay; assay type: functional; conditions: SNB-75, 48 h
OVCAR-8 = test: Growth inhibition of human OVCAR8 cells after 48 hrs by SRB assay; assay type: functional; conditions: OVCAR-8, 48 h
CAKI-1 = test: Growth inhibition of human CAKI-1 cells after 48 hrs by SRB assay; assay type: functional; conditions: CAKI-1, 48 h
OVCAR-4 = test: Growth inhibition of human OVCAR4 cells after 48 hrs by SRB assay; assay type: functional; conditions: OVCAR-4, 48 h
[3] = Ratio of compound IC50 to paclitaxel IC50 for mouse JC cells after 48 hrs by SRB assay; assay type: functional
SN12C = test: Growth inhibition of human SN12C cells after 48 hrs by SRB assay; assay type: functional
MDA-MB-231 = test: Growth inhibition of human MDA-MB-231 cells after 48 hrs by SRB assay; assay type: functional; conditions: MDA-MB-231, 48 h
NCI-H460 = test: Growth inhibition of human NCI-H460 cells after 48 hrs by SRB assay; assay type: functional; conditions: NCI-H460, 48 h
HL-60 = test: Growth inhibition of human HL60 cells after 48 hrs by SRB assay; assay type: functional; conditions: HL-60, 48 h
[4] = Growth inhibition of human HCC2998 cells after 48 hrs by SRB assay; assay type: functional; conditions: HCC 2998, 48 h
LOX IMVI = test: Growth inhibition of human LOXIMVI cells after 48 hrs by SRB assay; assay type: functional
NCI-H522 = test: Growth inhibition of human NCI-H522 cells after 48 hrs by SRB assay; assay type: functional; conditions: NCI-H522, 48 h
SR = test: Growth inhibition of human SR cells after 48 hrs by SRB assay; assay type: functional
COLO 205 = test: Growth inhibition of human COLO205 cells after 48 hrs by SRB assay; assay type: functional; conditions: COLO 205, 48 h
A549 = test: Growth inhibition of human A549/ATCC cells after 48 hrs by SRB assay; assay type: functional; conditions: A549, 48 h
Malme-3M = test: Growth inhibition of human MALME-3M cells after 48 hrs by SRB assay; assay type: functional
OVCAR-3 = test: Growth inhibition of human OVCAR3 cells after 48 hrs by SRB assay; assay type: functional; conditions: OVCAR-3, 48 h
SF-539 = test: Growth inhibition of human SF539 cells after 48 hrs by SRB assay; assay type: functional; conditions: SF-539, 48 h
786-0 = test: Growth inhibition of human 786-0 cells after 48 hrs by SRB assay; assay type: functional; conditions: 786-0, 48 h
MDA-MB-435 = test: Growth inhibition of human MDA-MB-435 cells after 48 hrs by SRB assay; assay type: functional; conditions: MDA-MB-435, 48 h
SK-OV-3 = test: Growth inhibition of human SKOV3 cells after 48 hrs by SRB assay; assay type: functional; conditions: SK-OV-3, 48 h
NCI-H322M = test: Growth inhibition of human NCI-H322M cells after 48 hrs by SRB assay; assay type: functional
HT-29 = test: Growth inhibition of human HT-29 cells after 48 hrs by SRB assay; assay type: functional; conditions: HT-29, 48 h
MDA-MB-468 = test: Growth inhibition of human MDA-MB-468 cells after 48 hrs by SRB assay; assay type: functional; conditions: MDA-MB-468, 48 h
T47D = test: Growth inhibition of human T47D cells after 48 hrs by SRB assay; assay type: functional
[5] = Growth inhibition of human Hs 578T cells after 48 hrs by SRB assay; assay type: functional
NCI-H23 = test: Growth inhibition of human NCI-H23 cells after 48 hrs by SRB assay; assay type: functional; conditions: NCI-H23, 48 h
IGROV-1 = test: Growth inhibition of human IGROV1 cells after 48 hrs by SRB assay; assay type: functional; conditions: IGROV-1, 48 h
ACHN = test: Growth inhibition of human ACHN cells after 48 hrs by SRB assay; assay type: functional
CCRF-CEM = test: Growth inhibition of human CCRF-CEM cells after 48 hrs by SRB assay; assay type: functional
SW-620 = test: Growth inhibition of human SW620 cells after 48 hrs by SRB assay; assay type: functional; conditions: SW-620, 48 h

Structure (SMILES): Cc1nc(N)nc2c1c(Sc1ccc(Cl)cc1)cn2Cc1ccccc1
IC50 [1]: 7500 nM
LED (JC): inactive

GI50 (MCF7): 46.4 nM
GI50 (HCT-15): 242 nM
GI50 (NCI-H226): 927 nM
GI50 (RPMI-8226): 713 nM
GI50 (U-251): 311 nM
GI50 (SK-MEL-28): 417 nM
GI50 (SK-MEL-2): 446 nM
GI50 (SK-MEL-5): 110 nM
GI50 (BT-549): 440 nM
GI50 (OVCAR-5): 596 nM
GI50 (DU-145): 337 nM
GI50 (HCT-116): 265 nM
GI50 (K562): 116 nM
GI50 (PC-3): 301 nM
GI50 (OVCAR-8): 334 nM
GI50 (OVCAR-4): 338 nM
GI50 (MDA-MB-231): 361 nM
GI50 (NCI-H460): 251 nM
GI50 (HL-60): 220 nM
GI50 (NCI-H522): 31.6 nM
GI50 (COLO 205): 204 nM
GI50 (A549): 329 nM
GI50 (OVCAR-3): 164 nM
GI50 (786-0): 575 nM
GI50 (MDA-MB-435): 32.1 nM
GI50 (SK-OV-3): 251 nM
GI50 (NCI-H322M): 712 nM
GI50 (HT-29): 247 nM
GI50 (MDA-MB-468): 52.4 nM
GI50 (T47D): 443 nM
GI50 (NCI-H23): 428 nM
GI50 (ACHN): 216 nM
GI50 (CCRF-CEM): > 1000 nM
GI50 (SW-620): 208 nM
Structure (SMILES): COc1ccc(Cn2cc(CCc3cc(OC)c(OC)c(OC)c3)c3c(C)nc(N)nc32)cc1
GI50 (SF-268): 379 nM
GI50 (TK-10): 686 nM
GI50 (UACC-62): 61.5 nM
GI50 (KM12): 264 nM
GI50 (SF-295): 83.9 nM
GI50 (SNB-19): 234 nM
GI50 (UO-31): 397 nM
GI50 (HOP-92): > 1000 nM
GI50 (A498): 115 nM
GI50 (UACC-257): > 1000 nM
GI50 (M14): 204 nM
GI50 (NCI/ADR-RES): 202 nM
GI50 (RXF 393): 44.1 nM
GI50 (HOP-62): 362 nM
IC50 [1]: 600 nM
GI50 [2]: 348 nM
GI50 (SNB-75): 172 nM
GI50 (CAKI-1): 206 nM
Ratio IC50 [3]: 4
GI50 (SN12C): 499 nM
GI50 [4]: 191 nM
LED (JC): 0.2 µM
GI50 (LOX IMVI): 364 nM
GI50 (SR): 120 nM
GI50 (Malme-3M): 284 nM
GI50 (SF-539): 96.4 nM
GI50 [5]: 139 nM
GI50 (IGROV-1): 154 nM

Structure (SMILES): Cc1nc(N)nc2c1c(Sc1ccccc1)cn2Cc1ccccc1
IC50 [1]: 4000 nM
LED (JC): inactive

Structure (SMILES): COc1cc(CCc2cn(Cc3cc(OC)c(OC)c(OC)c3)c3nc(N)nc(C)c23)cc(OC)c1OC
IC50 [1]: 1000 nM
Ratio IC50 [3]: 6.6
LED (JC): inactive

Structure (SMILES): COc1cc(Cn2cc(Sc3cc(OC)c(OC)c(OC)c3)c3c(C)nc(N)nc32)cc(OC)c1OC
IC50 [1]: > 100000 nM
LED (JC): inactive

Structure (SMILES): CC(=O)O[C@H]1C(=O)[C@@]2(C)[C@H]([C@H](OC(=O)c3ccccc3)[C@]3(O)C[C@H](OC(=O)[C@H](O)[C@@H](NC(=O)c4ccccc4)c4ccccc4)C(C)=C1C3(C)C)[C@]1(OC(C)=O)CO[C@@H]1C[C@@H]2O [PACLITAXEL]
IC50 [1]: 150 nM

Structure (SMILES): COc1ccccc1Sc1cn(Cc2ccccc2)c2nc(N)nc(C)c12
IC50 [1]: 11000 nM
LED (JC): 1.5 µM

Structure (SMILES): COc1ccc(Cn2cc(CCc3cc(OC)c(OC)c(OC)c3)c3c(C)nc(N)nc32)cc1OC
IC50 [1]: 1500 nM
LED (JC): 1.2 µM
